# The list is not random: actives were taken first. Their share in the collection is about 2.3%.
# PLCg1 inh: inhibitors of human phospholipase C gamma1. P19174. purified PLC-gamma1, fluorogenic substrate, fluorescence. inhibition, % at 12.2 µM. 370,000 tested, 0.84% active. AID 720700
# Tn6 DDE FP: disrupts Tn6 cyclic peptide binding to fibrin D-Dimer-E complex | inhibition, % at 8.3 µM | Fibrin DD(E) TRITC-Tn6 fluorescence polarization displacement | 370,000 tested, 0.21% active | AID 720509 | P02675;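 active means inhibition above a per-campaign cutoff: mean of compounds within control limits plus 3 SD, cut at about 15% in these data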;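 further: 0% = median of all compound wells on the plate and 100% = blocking peptide control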
# Tn7 DDE FP: disrupts Tn7 cyclic peptide binding to fibrin D-Dimer-E complex; P02675; 370,000 tested, 0.13% active; inhibition, % at 8.3 µM; FP displacement of FITC-Tn7 peptide from fibrin DD(E); 0% = median of compound wells per plate;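 active means inhibition above the mean of compounds falling within the control limits plus 3 SD of them, cut at about 14% in these data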;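 further: 0% = plate median of compound wells and 100% = 10 µM Aha-Tn7 peptide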
#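 Test system – human fibrin DD(E) · Times – 10 min preincubation, 3 h with tracer, room temperature · Detection – fluorescence polarization of the labelled Tn7 tracer · Measure – percent inhibition normalized to high-control wells · Benchmarks – high control wells with 10 µM unlabelled Aha-Tn7 peptide (full inhibition) · Repeats – singlicate testing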
# ADAM10 inh: ADAM10 inhibition, QFRET primary screen | recombinant ADAM10, EDANS/DABCYL FRET peptide cleavage, 3 h | inhibition, % at 7 µM | O14672 | 370,000 tested, 0.62% active;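 active means inhibition above a per-campaign cutoff equal to the mean of compounds falling between control-based bounds plus 3 SD, cut at about 20% in these data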;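 further: 0% = DMSO wells while the 100% control is not disclosed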
# ADAM17 inh: ADAM17 inhibition, QFRET primary screen. inhibition, % at 6.95 µM. 370,000 tested, 0.83% active. recombinant ADAM17, EDANS/DABCYL FRET peptide cleavage. P78536;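 active means inhibition above the mean of compounds lying between control limits plus 3 SD, set per campaign, cut at about 8.5% in these data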;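 further: 0% = DMSO-only wells as the low control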
# PLC-beta3 inh: blocks human PLC-beta3 enzyme activity | inhibition, % at 12.2 µM | 370,000 tested, 0.18% active | Purified PLC-beta3, fluorogenic substrate, fluorescence; in the data active means inhibition above about 11%;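 further: 0% = median of compound wells on plate and 100% = full blocker control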
# PLCg1 ctr: counter-screen for PLC-beta3 inhibitors: inhibitors of human PLC-gamma1 | 3,300 tested, 3.1% active | inhibition, % at 12.3 µM | purified PLC-gamma1, fluorogenic substrate, fluorescence | shares compounds with PLCg1 inh | AID 743258
# PLCbeta3 conf: confirmation of human PLC-beta3 inhibitors. shares compounds with PLCg1 inh. purified PLC-beta3, fluorogenic substrate fluorescence. inhibition, % at 12.3 µM. 3,300 tested, 1% active. AID 743261; in the data active means inhibition above about 11%
# * hit, by the source's call; . = not tested or not shown. Unless noted, no stated cut-off is given here; in the data, active means inhibition above about 9.5%; inactive means the rest.
SMILES,PLCg1 inh,Tn6 DDE FP,Tn7 DDE FP,ADAM10 inh,ADAM17 inh,PLC-beta3 inh,PLCg1 ctr,PLCbeta3 conf
FC(F)(F)c1ccccc1Cn1ccc2ccc(-c3ccc4ccn(Cc5ccccc5)c4c3)cc21,-39,8,1,-20,-10,-54,.,.
O=C(CSc1nnc(-c2ccccn2)n1Cc1ccco1)Nc1ccc(Oc2ccccc2)cc1,11*,-4,-10,9,3,3,-5,-2
CCC(NC(=O)NC1CCCCC1)c1ccccc1 (centres undefined),9.5*,2,-3,7,5,12*,-4,0
C[C@H](CO)N1C[C@H](C)[C@@H](CN(C)C(=O)Nc2ccccc2)Oc2c(NS(=O)(=O)c3ccccc3)cccc2C1=O,-1,4,4,-2,-4,1,.,.
Cc1ccc(C2=CCN(C)C(=O)N2c2ccc([N+](=O)[O-])cc2)cc1,3,1,4,1,2,-2,.,.
COc1ccc2c(c1)CCCN2C(=O)C1CCCN(S(=O)(=O)c2ccccc2)C1 (centres undefined),1,0,0,-8,-3,-3,.,.
CC(=O)c1cccc(NC(=O)c2onc(C)c2Cl)c1,3,-1,-4,-5,-1,4,.,.
O=C(COC(=O)c1n[nH]c2ccccc12)Nc1ccc(S(=O)(=O)N2CCCC2)cc1,11*,5,-1,-3,3,5,2,-1
Cc1ccc(C2CC(c3ccc(Cl)cc3)n3nc(N)nc3N2)cc1 (centres undefined),-60,5,-2,-186,-46,-84,.,.
Cc1ccc(NS(=O)(=O)N2CCOCC2)cc1,12*,0,-3,-20,-4,-2,-4,-1
CC[C@@H]1/C(=C/c2ccccc2)N2C(=O)C[C@@H](c3ccccc3)N=C2N1Cc1ccc(OC)cc1OC,-2,-1,5,-5,-4,-2,.,.
O=C(c1cccs1)N1CCN(C(=O)c2cn(-c3ccccc3)nc2-c2ccccc2)CC1,1,2,2,-7,6,12*,-4,-1
COc1ccc(NC2CCCN(C(=O)CCc3cn[nH]c3)C2)cc1 (centres undefined),10*,-12,-2,-11,0,-9,-3,3
CCOC(=O)C1C(=O)OC(C)(C)C1C(C)C(=O)c1ccc(C)cc1 (centres undefined),9.5*,-4,0,15,8,9,-2,-4
CC(C)c1ccc(C(=O)Nc2cc(Cl)ccc2C(=O)O)cc1,0,2,-7,12,3,-5,.,.
COc1cccc(N2CCN(S(=O)(=O)c3ccc4c(c3)oc(=O)n4C)CC2)c1,11*,5,-4,-7,3,1,-3,-5
O=S(=O)(NCCCCCNS(=O)(=O)c1ccc(F)cc1)c1ccc(F)cc1,-2,1,5,-4,-4,-4,.,.
CC(C(=O)O)N1C(=O)/C(=C/C=C/c2ccco2)SC1=S (centres undefined),37*,-3,1,-13,-5,-3,20*,-14
Clc1cccc(OCCN2CCNCC2)c1,1,4,1,-1,-4,3,.,.
CN(C)S(=O)(=O)c1cc(C(=O)NCC2CCCO2)c(Cl)cc1Cl (centres undefined),9.5*,2,1,0,-1,6,-1,3
COc1ccccc1CNC(=O)CN(Cc1ccc(Cl)cc1)S(C)(=O)=O,3,7,-9,-9,1,11*,-3,2
CC(C)C[C@@H](CO)N1CCN(C)CCC1=O,14*,-6,-7,-5,6,5,-6,-2
Cc1ccccc1N=C(NOCc1ccccc1)c1nonc1N,1,0,4,17,0,3,.,.
